How the values were obtained:
Type in all cases: functional
Parameters in all cases: scale not given: the % may be the effect or the level left
MCF7 [1] = experiment: Antitumor activity against human MCF7 cells assessed as reduction of cell growth at 10 uM after 48 hrs by SRB assay
Outline: (§1)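 NCI 60-cell-line primary screen, single dose 10^-5 M (final). Cells grown in RPMI 1640 with 5% FBS and 2 mM L-glutamine, seeded at 5000–40,000 cells/well and preincubated 24 h at 37 °C, 5% CO2. Compound is dissolved in DMSO, diluted in medium with gentamicin, and exposed 48 h. Cells are fixed with 10% TCA (final) and stained with 0.4% SRB; absorbance is read at 515 nm. Readout is growth percentage.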

OVCAR-5 = experiment: Antitumor activity against human OVCAR5 cells assessed as reduction of cell growth at 10 uM after 48 hrs by SRB assay; outline: as §1
MOLT-4 = experiment: Antitumor activity against human MOLT-4 cells assessed as reduction of cell growth at 10 uM after 48 hrs by SRB assay; outline: as §1
HOP-92 = experiment: Antitumor activity against human HOP-92 cells assessed as reduction of cell growth at 10 uM after 48 hrs by SRB assay; outline: as §1
PC-3 = experiment: Antitumor activity against human PC-3 cells assessed as reduction of cell growth at 10 uM after 48 hrs by SRB assay; outline: as §1
UO-31 = experiment: Antitumor activity against human UO-31 cells assessed as reduction of cell growth at 10 uM after 48 hrs by SRB assay
Outline: (§2)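 NCI-60 one-dose primary screen at 10^-5 M final. Cells grown in RPMI 1640 with 5% FBS and 2 mM L-glutamine, plated at 5000–40,000 cells/well and preincubated 24 h at 37 °C, 5% CO2. Drug stocks in DMSO, diluted in medium with gentamicin. Exposure 48 h, then fixed in situ with TCA (10% final) for 60 min at 4 °C. Stained with 0.4% SRB in 1% acetic acid, bound dye solubilized in 10 mM trizma base, absorbance read at 515 nm. Reported as mean growth percent; negative values indicate cell kill.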

SK-MEL-5 = experiment: Antitumor activity against human SK-MEL-5 cells assessed as reduction of cell growth at 10 uM after 48 hrs by SRB assay; outline: as §1
OVCAR-8 = experiment: Antitumor activity against human OVCAR8 cells assessed as reduction of cell growth at 10 uM after 48 hrs by SRB assay; outline: as §1
NCI-H23 = experiment: Antitumor activity against human NCI-H23 cells assessed as reduction of cell growth at 10 uM after 48 hrs by SRB assay; outline: as §1
U-251 = experiment: Antitumor activity against human U251 cells assessed as reduction of cell growth at 10 uM after 48 hrs by SRB assay; outline: as §2
SNB-75 = experiment: Antitumor activity against human SNB75 cells assessed as reduction of cell growth at 10 uM after 48 hrs by SRB assay; outline: as §1
UACC-257 = experiment: Antitumor activity against human UACC-257 cells assessed as reduction of cell growth at 10 uM after 48 hrs by SRB assay; outline: as §2
Malme-3M = experiment: Antitumor activity against human MALME-3M cells assessed as reduction of cell growth at 10 uM after 48 hrs by SRB assay; outline: as §1
EKVX = experiment: Antitumor activity against human EKVX cells assessed as reduction of cell growth at 10 uM after 48 hrs by SRB assay; outline: as §1
MDA-MB-231 = experiment: Antitumor activity against human MDA-MB-231/ATCC cells assessed as reduction of cell growth at 10 uM after 48 hrs by SRB assay; outline: as §1
OVCAR-3 = experiment: Antitumor activity against human OVCAR-3 cells assessed as reduction of cell growth at 10 uM after 48 hrs by SRB assay; outline: as §1
K562 = experiment: Antitumor activity against human K-562 cells assessed as reduction of cell growth at 10 uM after 48 hrs by SRB assay; outline: as §1
OVCAR-4 = experiment: Antitumor activity against human OVCAR4 cells assessed as reduction of cell growth at 10 uM after 48 hrs by SRB assay; outline: as §1
LOX IMVI = experiment: Antitumor activity against human LOXIMVI cells assessed as reduction of cell growth at 10 uM after 48 hrs by SRB assay; outline: as §1
SF-295 = experiment: Antitumor activity against human SF-295 cells assessed as reduction of cell growth at 10 uM after 48 hrs by SRB assay; outline: as §1
SW-620 = experiment: Antitumor activity against human SW620 cells assessed as reduction of cell growth at 10 uM after 48 hrs by SRB assay; outline: as §2
DU-145 = experiment: Antitumor activity against human DU145 cells assessed as reduction of cell growth at 10 uM after 48 hrs by SRB assay; outline: as §1
M14 = experiment: Antitumor activity against human M14 cells assessed as reduction of cell growth at 10 uM after 48 hrs by SRB assay; outline: as §1
MDA-MB-435 = experiment: Antitumor activity against human MDA-MB-435 cells assessed as reduction of cell growth at 10 uM after 48 hrs by SRB assay; outline: as §1
UACC-62 = experiment: Antitumor activity against human UACC-62 cells assessed as reduction of cell growth at 10 uM after 48 hrs by SRB assay; outline: as §2
SK-MEL-28 = experiment: Antitumor activity against human SK-MEL-28 cells assessed as reduction of cell growth at 10 uM after 48 hrs by SRB assay; outline: as §1
BT-549 = experiment: Antitumor activity against human BT-549 cells assessed as reduction of cell growth at 10 uM after 48 hrs by SRB assay; outline: as §1
MCF7 [2] = experiment: Antitumor activity against human doxorubicin-resistant MCF7 cells assessed as reduction of cell growth at 10 uM after 48 hrs by SRB assay; outline: as §2
CAKI-1 = experiment: Antitumor activity against human Caki-1 cells assessed as reduction of cell growth at 10 uM after 48 hrs by SRB assay; outline: as §1
SF-539 = experiment: Antitumor activity against human SF-539 cells assessed as reduction of cell growth at 10 uM after 48 hrs by SRB assay; outline: as §1
NCI-H460 = experiment: Antitumor activity against human NCI-H460 cells assessed as reduction of cell growth at 10 uM after 48 hrs by SRB assay; outline: as §1
SK-MEL-2 = experiment: Antitumor activity against human SK-MEL-2 cells assessed as reduction of cell growth at 10 uM after 48 hrs by SRB assay; outline: as §1
CCRF-CEM = experiment: Antitumor activity against human CCRF-CEM cells assessed as reduction of cell growth at 10 uM after 48 hrs by SRB assay; outline: as §1
KM12 = experiment: Antitumor activity against human KM12 cells assessed as reduction of cell growth at 10 uM after 48 hrs by SRB assay; outline: as §1
[3] = Antitumor activity against human HCT 116 cells assessed as reduction of cell growth at 10 uM after 48 hrs by SRB assay; outline: as §1
COLO 205 = experiment: Antitumor activity against human COLO205 cells assessed as reduction of cell growth at 10 uM after 48 hrs by SRB assay; outline: as §1
SR = experiment: Antitumor activity against human SR cells assessed as reduction of cell growth at 10 uM after 48 hrs by SRB assay; outline: as §2

| SMILES | Activity (MCF7 [1]) [%] | Activity (OVCAR-5) [%] | Activity (MOLT-4) [%] | Activity (HOP-92) [%] | Activity (UO-31) [%] | Activity (SK-MEL-5) [%] | Activity (OVCAR-8) [%] | Activity (NCI-H23) [%] | Activity (SNB-75) [%] | Activity (UACC-257) [%] | Activity (Malme-3M) [%] | Activity (EKVX) [%] | Activity (MDA-MB-231) [%] | Activity (OVCAR-3) [%] | Activity (K562) [%] | Activity (OVCAR-4) [%] | Activity (LOX IMVI) [%] | Activity (SF-295) [%] | Activity (SW-620) [%] | Activity (DU-145) [%] | also measured |
| --- | --- | --- | --- | --- | --- | --- | --- | --- | --- | --- | --- | --- | --- | --- | --- | --- | --- | --- | --- | --- | --- |
| C[C@]12CCC(=O)C(N)=C1C=C[C@@H]1[C@@H]2CC[C@]2(C)C(=O)CC[C@@H]12.Cl | -15.97 | 107.69 | 57.2 | 61.94 | 64.59 | 69.71 | 44.03 | 74.07 | 94.19 | 86.69 | 70.81 | 97.99 | 100.87 | 64.57 | -26.94 | 61.98 | 60.57 | 105.1 | 15.36 | 62.36 | Activity (PC-3): 46.51%; Activity (U-251): 54.19%; Activity (M14): 79.51%; Activity (MDA-MB-435): 112.52%; Activity (UACC-62): 81.02%; Activity (SK-MEL-28): 103.4%; Activity (BT-549): 82.63%; Activity (MCF7 [2]): 68.71%; Activity (CAKI-1): 84.08%; Activity (SF-539): 82.75%; Activity (NCI-H460): 83.77%; Activity (SK-MEL-2): 74.41%; Activity (CCRF-CEM): 6.62%; Activity (KM12): 39.52%; Activity [3]: 6.15%; Activity (COLO 205): 121.26% |
| C[C@]12CC[C@H]3[C@@H](CCC4=CC(=O)CC[C@@]43CF)[C@@H]1CCC2=O | 130.43 | 118.37 | 106.1 | 113.59 | 87.76 | 108.7 | 94.26 | 106.48 | 90.07 | 97.04 | 94.17 | 94.85 | 117.71 | 119.07 | 93.48 | 98.85 | 96.65 | 106.3 | 125.89 | 116.2 | Activity (U-251): 111.4%; Activity (SR): 118.7%; Activity (M14): 102.8%; Activity (MDA-MB-435): 100.91%; Activity (UACC-62): 114.6%; Activity (SK-MEL-28): 116.5%; Activity (BT-549): 97.23%; Activity (MCF7 [2]): 107.98%; Activity (CAKI-1): 111%; Activity (SF-539): 105.8%; Activity (NCI-H460): 108.88%; Activity (SK-MEL-2): 97.19%; Activity (CCRF-CEM): 88.21%; Activity (KM12): 117.01%; Activity [3]: 110.19%; Activity (COLO 205): 134.97% |
| CCOC1=C2CC[C@@H]3[C@H](CC[C@]4(C)C(=O)CC[C@@H]34)[C@@]2(C)CCC1=O | 108.56 | 101.66 | 98.59 | 92.93 | 85.82 | 99.39 | 98.96 | 101.11 | 79.71 | 117.1 | 87.47 | 111.14 | 106.73 | 128.63 | 94.09 | 96.98 | 100.3 | 114 | 120.57 | 123.2 | Activity (PC-3): 96.5%; Activity (SR): 104.9%; Activity (M14): 103.8%; Activity (MDA-MB-435): 104.79%; Activity (UACC-62): 90.78%; Activity (SK-MEL-28): 135.2%; Activity (BT-549): 93.87%; Activity (MCF7 [2]): 97.45%; Activity (CAKI-1): 115.2%; Activity (SF-539): 111.3%; Activity (NCI-H460): 83.36%; Activity (SK-MEL-2): 94.48%; Activity (CCRF-CEM): 91.63%; Activity (KM12): 123.89%; Activity [3]: 103.2%; Activity (COLO 205): 132.65% |
